MPTP block: inhibitors of mitochondrial permeability transition pore; inhibition, % at 10 µM; AID 602449; isolated mouse mitochondria, Ca2+ swelling absorbance, 30 min; 360,000 tested, 1.4% active;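 active = inhibition of 50% or more, scaled per plate between neutral and stimulator controls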;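 also: 0% = DMSO wells given calcium and 100% = 1 mM EGTA wells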
Lmaj promast: reduces viability of Leishmania major promastigotes; resazurin fluorescence viability; 200,000 tested, 9% active; inhibition, % at 10 µM; in the data active = inhibition above about 50%;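 also: promastigotes grown with compound for 44 hours at 28 °C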
Redox H2O2 prof: compounds producing H2O2 with reducing agent – biochemical, NIH compound library profiling, artefact control for MLSCN library redox annotation, primary screen | 200,000 tested, 0.03% active | DTT-dependent redox cycling H2O2, phenol red/HRP absorbance; 100% = 100 µM peroxide control, 0% = buffer | AID 878 | activation, % at 10 µM;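 active = activation of at least 50% relative to the plate's high and low controls in the primary single-dose screen; inactive = activation below 50%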;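 also: compound incubated with DTT at 0.8 mM final as the reducing agent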
Hep lipid drop: modulators of hepatic lipid droplet formation. AML12 mouse hepatocytes, oleate lipid droplets, BODIPY imaging. inhibition, % at 6.5 µM. 240,000 tested, 0.4% active;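 active = lipid droplet intensity inhibited by at least 50%, with more than 500 cells counted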
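Assay system: AML12 mouse liver cells | Compound: 6.5 µM single-point dosing | Schedule: Overnight exposure | Technique: Fluorescence imaging, 20x objective, two fields per well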
T cruzi inh: blocks replication of Trypanosoma cruzi; T. cruzi beta-gal in NIH3T3, luminescence, 90 h; AID 1885; 300,000 tested, 1.4% active; inhibition, % (concentration not given with the values);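 active = mean inhibition across valid replicates above about 55%, limit read from the data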;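 also: signal also drops with host cell toxicity which is not excluded here; 0% = plate median of DMSO wells and 100% = zero luminescence signal; higher percent means less beta-gal luminescence so fewer parasites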
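Test system: β-gal T. cruzi (Tulahuen C4) inside NIH/3T3 cells / Quantity: 5,000 cells/well / Measured by: luminescence from GalScreen with 0.05% NP40, read after 60 min / Medium: DMEM plus 2% FBS / Measure: parasite load inhibition, % / Reagent: Tulahuen C4 trypomastigotes, 5000/well / Schedule: co-culture of at least 90 h after 3 h attachment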
* = called active by the depositor. Only a selection was taken, and hits are over-represented in it overall.

For C/C(=N\Nc1nc2ccccc2[nH]1)c1ccc2c(c1)OCO2 the results were MPTP block -1, Lmaj promast 101*, Redox H2O2 prof -4, Hep lipid drop 32 and T cruzi inh 78*.
For CC1(C)COC(/C=C/c2cccc([N+](=O)[O-])c2)=N1 the results were MPTP block 0, Lmaj promast 98*, Redox H2O2 prof -1, Hep lipid drop -7 and T cruzi inh -16.
CCN(CCO)C1CC(=O)N(c2ccccc2C)C1=O (stereo unspecified) was read as MPTP block 1, Lmaj promast 60*, Redox H2O2 prof 2, Hep lipid drop -36 and T cruzi inh -7.
`CCOc1ccc(OCCCC(=O)O)cc1` gave MPTP block 1, Lmaj promast -4, Redox H2O2 prof 0, Hep lipid drop -4 and T cruzi inh -17.
CCOc1ccc(-c2nnc(NC(=O)c3ccc(OCC(C)C)c(OC)c3)o2)cc1 was read as MPTP block 1, Lmaj promast 98*, Redox H2O2 prof 0 and T cruzi inh 18.
Cc1ccc2nc(-c3ccccc3)c(CN3CCN(c4ccccc4F)CC3)n2c1 was read as MPTP block 0, Lmaj promast 80*, Redox H2O2 prof -1, Hep lipid drop 4 and T cruzi inh 52.
Screening O=C(NC(N1CCOCC1)C(Cl)(Cl)Cl)c1ccccc1Cl (stereo unspecified) returned MPTP block -1, Lmaj promast 1, Redox H2O2 prof -2, Hep lipid drop 0 and T cruzi inh -10.
Screening N#Cc1ncc(-c2ccc3c(c2)OCCOCCOCCOCCO3)nc1C#N returned MPTP block 0, Lmaj promast 22, Redox H2O2 prof 0, Hep lipid drop -6 and T cruzi inh 11.
COc1ccc(CN2C(=O)c3cccnc3C2=O)cc1S(=O)(=O)N1CCOc2ccc(C)cc21 was read as MPTP block 0, Hep lipid drop -4 and T cruzi inh -6.
Screening O=C(Nc1ccccc1)NC1CCN(Cc2c(F)cccc2Cl)CC1 returned MPTP block 6, Hep lipid drop 16 and T cruzi inh 9.
Clc1ccccc1Cc1noc(CN2CCN3CCCC3C2)n1 (stereo unspecified) was read as MPTP block 0, Lmaj promast 75*, Redox H2O2 prof -1, Hep lipid drop 6 and T cruzi inh 25.
`O=C(CSCc1cccc(Cl)c1)Nc1ccccc1-c1ccccc1` gave MPTP block 1, Lmaj promast 87*, Redox H2O2 prof 0, Hep lipid drop -23 and T cruzi inh 6.
For COc1ccccc1NC(=S)N(Cc1ccco1)Cc1cc2cc(C)ccc2[nH]c1=O the results were MPTP block -3, Lmaj promast 23, Redox H2O2 prof 0, Hep lipid drop 5 and T cruzi inh -4.
`C[C@H]1Oc2ccccc2C(=O)C1C(=O)c1ccccc1` (stereo partly specified) gave MPTP block 0 and T cruzi inh -8.
`C/C(Cc1ccccc1)=N\NC(=O)CNC(=O)c1ccccc1Br` gave MPTP block -2, Lmaj promast 62*, Redox H2O2 prof 0, Hep lipid drop 9 and T cruzi inh -14.
For O=C(CSc1oc(-c2cccs2)nc1S(=O)(=O)c1ccccc1)NC1CCCCC1 the results were MPTP block 1, Lmaj promast 98*, Redox H2O2 prof 0, Hep lipid drop -22 and T cruzi inh 60*.
`COc1ccc(NC(=S)N2CCCC(c3nc4ccc(C)cc4[nH]3)C2)c(OC)c1` (stereo unspecified) gave MPTP block 0, Lmaj promast 100*, Redox H2O2 prof -2, Hep lipid drop -22 and T cruzi inh 2.
Screening COc1cccc2[nH]c3c(N4CCC(C)CC4)ncnc3c12 returned MPTP block 1, Lmaj promast 94*, Redox H2O2 prof 0 and T cruzi inh 48.
O=C(Nc1ncccc1O)c1ccc(S(=O)(=O)NCc2ccco2)cc1 was read as MPTP block -1.
Screening COc1ccc(OC)c(NC(=O)Cc2coc3ccc(C)cc23)c1 returned MPTP block 3, Lmaj promast 15, Redox H2O2 prof 0, Hep lipid drop 10 and T cruzi inh 7.
O=C1CC(Cc2ccccc2)C(=O)N1CCc1ccc2c(c1)OCO2 (stereo unspecified) was read as MPTP block 5, Lmaj promast 100*, Redox H2O2 prof 1, Hep lipid drop 0 and T cruzi inh 7.
Cc1noc(/C=C/c2ccco2)c1S(=O)(=O)N1CCC(C(=O)N2CCc3ccccc3C2)CC1 was read as MPTP block 7, Lmaj promast 73*, Redox H2O2 prof -1 and T cruzi inh 44.
COc1cccc(/C=N/NC(=O)c2ccc(=O)n(C)c2)c1OC was read as MPTP block 2, Lmaj promast -6, Redox H2O2 prof 0, Hep lipid drop 17 and T cruzi inh -2.
COc1ccc2sc(N(CCCN(C)C)C(=O)c3ccc(S(=O)(=O)N4CCCC4)cc3)nc2c1 was read as MPTP block 15 and T cruzi inh 45.
Screening CSc1ccccc1-n1nnnc1SCC(=O)Nc1ccccc1C returned MPTP block -1, Lmaj promast 19, Redox H2O2 prof 0, Hep lipid drop 12 and T cruzi inh -3.
Screening Cc1ccc2[nH]c3c(N4CCN(Cc5ccc6c(c5)OCO6)CC4)ncnc3c2c1 returned Lmaj promast 62* and Redox H2O2 prof -1.
For O=C(NNC(=O)C1CC(c2cccnc2)=NO1)Nc1ccccc1F (stereo unspecified) the results were MPTP block -1, Lmaj promast -6, Redox H2O2 prof -1, Hep lipid drop -21 and T cruzi inh -5.
Screening CCOc1ccc(CN2CCC(Cc3ccccc3)CC2)cc1 returned MPTP block 1, Hep lipid drop -10 and T cruzi inh 25.
Screening COc1cc(CNCCCCO)ccc1OCc1ccccc1F returned MPTP block 2, Lmaj promast 83*, Redox H2O2 prof 0, Hep lipid drop 4 and T cruzi inh 13.
Screening Cc1ccc(S(=O)(=O)N2CCC(CN3C(=O)c4cccc5cccc(c45)C3=O)CC2)cc1 returned MPTP block -1, Lmaj promast 95*, Redox H2O2 prof 2 and T cruzi inh 32.
CC(=O)Nc1ccccc1C(=O)N1CCN(Cc2ccc3c(c2)OCO3)CC1 was read as MPTP block 0, Hep lipid drop -2 and T cruzi inh -2.
Screening COc1cccc(CCc2nnc(N)s2)c1 returned MPTP block -1, Hep lipid drop 18 and T cruzi inh -10.
For COc1ccc(NS(=O)(=O)c2ccc3[nH]c(=O)[nH]c3c2)cc1 the results were MPTP block 5, Hep lipid drop -11 and T cruzi inh -11.
For CC(C)c1ccc(-c2c(C#N)c(N)nc(SCC(=O)N3CCCCC3)c2C#N)cc1 the results were MPTP block 0, Lmaj promast -4, Redox H2O2 prof 0, Hep lipid drop 23 and T cruzi inh 31.

Compound activity: PubChem BioAssay, several laboratories
